Only some compounds are listed: those with a hit (about 2.3% of all), similar ones and a draw of the others.
FN deposition inh = fibronectin deposition inhibition. AH1F fibroblasts, Alexa488-fibronectin deposition fluorescence, overnight. inhibition, % at 12.6 µM. 0.086% of 350,000 active;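 active = mean inhibition across replicates of 30% or more, regardless of how many single replicates reach that level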;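 note: positive control wells lacked labelled fibronectin entirely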
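Material – AH1F fibroblast monolayer, labelled fibronectin deposition · Reagent – labelled fibronectin 24 nM · Timing – 1 h adhesion, overnight exposure · Measured by – fluorescence at 485 nm excitation, 525 nm emission · Read-out – inhibition of fibronectin deposition signal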
EWS-Fli inh = inhibitors of EWS/Fli oncoprotein transcriptional activity; 0.67% of 350,000 active; A673 NR0B1-luciferase reporter, viability-normalised; inhibition, % at 12.6 µM;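 active = mean inhibition of at least 50% after viability correction, with every replicate also passing that limit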;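 note: firefly luciferase signal divided by Alamar Blue viability fluorescence both relative to DMSO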
XiGFP reactiv = reactivates the inactive X chromosome in mouse fibroblasts; XiGFP mouse fibroblasts, % GFP-positive cells imaging, 3 d; cells co-treated with 5-aza-dC sensitizer; scaled so ellipticine positive control = 100%; activation, % at 7.58 µM; 0.055% of 360,000 active;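 active = mean normalized replicate activation at least 10% and every replicate at or above 10%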;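 note: 0% = median of on-plate neutral control wells and 100% = ellipticine 6 µM median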
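System: XiGFP fibroblasts, SV40-immortalized. Medium: DMEM plus 5-aza-dC sensitizer. Doses: single point. Timing: 3 d treatment, 15 min room-temperature fixation. Control set: ellipticine 6 µM.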
TROY NFkB inh = inhibitors of TROY-dependent NF-kB signaling; Q293 LMP1-TROYcd NF-kB luciferase reporter, 4 h; inhibition, % at 10 µM; 0.98% of 360,000 active;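 active = compounds whose plate-normalised and pattern-corrected inhibition of the luciferase reporter signal at the single screening dose is 50% or more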
LGR2 antag = blocks bursicon-induced cAMP signaling via Drosophila LGR2; HEK293 LGR2, CRE-luciferase, bursicon-stimulated, 4 h; 0.35% of 380,000 active; inhibition, % at 9.99 µM; AID 720647;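 active = drop in luminescence signal, shown as inhibition above about 50% in the replicate tests, limit read from the data, passing the limit was not always enough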;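 note: agonist challenge used bursicon conditioned medium at about half maximal strength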
TWEAK Fn14 block = inhibitors of TWEAK-Fn14 interaction signaling | TWEAK-stimulated Fn14 reporter cells, luciferase luminescence, 8 h | inhibition, % at 10 µM | 2% of 360,000 active | AID 1159606; in the data active = inhibition above about 50%
* = called active by the depositor; ? = inconclusive; · = not tested or not shown; ! = not confirmed by another sample.

SMILES | FN deposition inh | EWS-Fli inh | XiGFP reactiv | TROY NFkB inh | LGR2 antag | TWEAK Fn14 block
CCC(=O)N1CC(=O)N2[C@H](CO)[C@H](c3ccc(C#CC4CCCC4)cc3)[C@H]2C1 | -10 | 31 | 0 | · | 13 | ·
O=C(O)c1cccc(N/N=C/c2sc(N3CCOCC3)nc2-c2ccccc2)c1 | · | · | · | -88 | -115 | -77
CN(C)CC#Cc1ccc([C@@H]2[C@@H](CO)N3C(=O)CN(C(=O)c4ccc(F)cc4)C[C@@H]23)cc1 | · | -5 | 0 | · | -14 | ·
CC1=NOC(=O)/C1=C\c1ccc(-c2ccccc2Br)o1 | -10 | ? | 0 | 68* | · | 96*
CC(=O)c1c(C)[nH]c(C(=O)Nc2nc(-c3ccc(Cl)cc3)cs2)c1C | 2 | · | 0 | 58* | 2 | 68*
O=C1NN(c2ccccc2)C(=O)C1=Cc1ccccc1O | 6 | 5 | 0 | -5 | 26 | 4
COCC(=O)Nc1ccc2c(c1)C(=O)N(C)C[C@@H](OC)[C@H](C)CN(Cc1ccccc1)[C@H](C)CO2 | -14 | 5 | 0 | · | 1 | ·
O=S(=O)(c1ccc(NC(=S)NC23CC4CC(CC(C4)C2)C3)cc1)N1CCCCC1 | -5 | 13 | 0 | 44 | 16 | 70*
O=C(O[C@@H]1OC2COC(=O)c3cc(O)c(O)c(O)c3-c3c(cc(O)c(O)c3O)C(=O)O[C@@H]([C@H]1O)[C@@H]2O)c1cc(O)c(O)c(O)c1 | · | · | · | -20 | · | 75*
CC12C(=O)N(c3nccs3)C(=O)C1(C)C1CCC2O1 (stereo unspecified) | 12 | 8 | 0 | -20 | -7 | 1
NC(=O)c1ccsc1NC(=O)CN1CCN(S(=O)(=O)c2ccccc2C(F)(F)F)CC1 | 5 | 12 | 0 | 50* | 13 | 29
N/C(=N\NC(=O)Nc1ccc(Cl)cc1)c1ccccn1 | 3 | -54 | 0 | 64* | -64 | 31
Cn1c2c(c(=O)n(C)c1=O)C(C(F)(F)F)(C(F)(F)F)N=C(c1ccccc1Cl)N2 | -8 | · | · | -16 | · | -11
O=C(Nc1ccc(N2CCN(C(=O)c3ccccc3)CC2)cc1)c1cc2ccccc2o1 | · | · | · | 70* | 82* | 91*
COc1ccc(-c2cc(C(F)(F)F)nc(S(=O)(=O)CCCC(=O)Nc3cc(C)on3)n2)cc1OC | 15 | 5 | 0 | 52* | 90* | 96*
C[C@H]1CN([C@@H](C)CO)C(=O)c2cc(NC(=O)CCCN(C)C)ccc2O[C@@H]1CN(C)C(=O)Nc1ccccc1 | · | -7 | 0 | · | -29 | ·
CC(=O)Nc1ccc2c(c1)C(=O)N(C)[C@@H]1CC[C@@H](CC(=O)NCc3ccccc3Cl)O[C@@H]1CO2 | -3 | 6 | 0 | · | 4 | ·
Cc1cc(C=C2C(=O)c3ccccc3C2=O)c(C)n1-c1ccccc1 | · | · | · | 31 | · | 89*
CNC[C@H]1Oc2ccccc2C(=O)N(C)C[C@@H]1C | 3 | · | 0 | · | · | ·
O=C(Nc1ccccc1)Nc1ccc2c(c1)[C@@H]1C[C@@H](CC(=O)N3CCOCC3)O[C@H](CO)[C@@H]1O2 | 8 | 2 | 0 | · | 8 | ·
C=CCN1c2ccccc2Sc2cnccc21 | 1 | 1 | 0 | 44 | 19 | 56*
COC(=O)c1ccc(CCc2cc(O)c(Br)cc2O)cc1 | · | 26 | 0 | -4 | -13 | 92*
COc1ccc(OC)c(N/C=C/C(=O)c2ccccc2)c1 | -1 | 81* | 0 | 81* | 96* | 101*
COc1c(Br)cc([N+](=O)[O-])c(OC)c1C(=O)NC(=O)Nc1c(Cl)cccc1Cl | 3 | 6 | 0 | 0 | -3 | 0
Cc1cc(/C=N/n2cnnc2)c(C)n1-c1ccc(OCc2ccc(Cl)cc2Cl)cc1 | · | · | · | 77* | · | 61*
SMILES | FN deposition inh | EWS-Fli inh | XiGFP reactiv | TROY NFkB inh | LGR2 antag | TWEAK Fn14 block
COCCn1c(C)cc(C(=O)CSc2nc3ccccc3s2)c1C | -1 | · | 0 | 60* | 61* | 51*
N/C(=N\OC(=O)COc1ccc(Cl)cc1Cl)c1ccccn1 | 7 | 15 | 0 | 26 | ? | 56*
Cc1ccc(S(=O)(=O)N(C)C[C@@H]2Oc3cc(C#Cc4ccccc4)ccc3S(=O)(=O)N([C@@H](C)CO)C[C@H]2C)cc1 | 4 | -9 | 0 | · | 11 | ·
CCC(=O)/C=C1/Sc2ccccc2N1CC | · | · | · | -7 | 2 | 16
O=C(Cc1ccc(F)cc1)Nc1nc(-c2ccc(F)c(F)c2)cs1 | -5 | -24 | 0 | 75* | 21 | 45
Cc1ccc2nc(NC(=O)C3CCN(S(=O)(=O)c4cc([N+](=O)[O-])ccc4Cl)CC3)sc2c1 | -9 | -5 | 0 | 29 | -6 | 83*
O=C(N/N=C\c1c(O)ccc2ccccc12)c1ccc(S(=O)(=O)N2CCCCC2)cc1 | · | · | 48* | 5 | 26 | -2
CN(C)c1ccc(CC(=O)N2CCCC(c3cc(C(=O)Nc4ccccc4)no3)C2)cc1 (stereo unspecified) | · | -33 | 0 | 76* | 11 | 71*
Cc1cc(/C(N)=N/OC(=O)c2ccccc2Cl)no1 | 10 | 17 | 0 | 22 | 84* | 54*
COC(=O)c1ccccc1-n1c(CCC(=O)O)ccc1-c1ccc(F)cc1 | 2 | 4 | 0 | -17 | 2 | 5
COc1cc(C2c3cc4c(cc3OC(C)(N3CCCC3)C2C)OCO4)cc(OC)c1OC (stereo unspecified) | -2 | 23 | 0 | 27 | -10 | 8
O=C(Nc1ccc(N2CCN(C(=O)c3ccc(Cl)cc3)CC2)cc1)c1ccc2c(c1)OCCO2 | -12 | · | · | 70* | 26 | 92*
Cc1ccc(S(=O)(=O)c2cc3ccccc3oc2=Nc2ccc3c(c2)OCO3)cc1 | -1 | · | · | -21 | · | -29
COc1ccc(C(=O)Nc2nnc(-c3ccco3)s2)cc1 | · | · | · | 39 | 81* | 85*
CCSc1n[nH]c2nc3c(c(=O)n12)C1(CCCCC1)Cc1ccccc1-3 | -7 | 0 | 0 | 52* | 13 | -8
Cc1nn(Cc2c(Cl)cccc2Cl)c(C)c1NC(=O)c1cn(-c2ccccc2)nc1-c1ccccc1 | · | · | · | 27 | · | 70*
O=[N+]([O-])c1nn(-c2ccc3c(c2)OCCO3)n(O)c1=Nc1ccccc1 | -1 | 74* | 0 | 88* | 22 | 104*
COc1ccc2nc(SCCOC(=O)Nc3ccc(Cl)cc3)nc(C)c2c1 | 6 | · | 0 | 35 | -4 | 51*
Cc1noc(C)c1NC(=O)Nc1ccc2c(c1)CC(=O)N([C@H](C)CO)C[C@@H](C)[C@H](CN(C)Cc1ccc(Oc3ccccc3)cc1)O2 | · | 13 | 0 | · | -18 | ·
COc1ccc(NS(=O)(=O)c2cc(NC(=O)Cc3cccs3)ccc2C)cc1 | -6 | 10 | 0 | 82* | · | 94*
C/C(=N\NC(=O)c1ccncc1)c1cccs1 | 0 | -13 | 0 | -4 | -3 | -3
CC1(C(=O)Nc2cccc(C#N)c2)CCN1C(=O)c1ccccc1CCc1ccccc1 (stereo unspecified) | 10 | 5 | 0 | -6 | 19 | 11

Source: PubChem
